Assay results taken from ChEMBL document CHEMBL5032506, “Identification of Transthyretin Tetramer Kinetic Stabilizers That Are Capable of Inhibiting the Retinol-Dependent Retinol Binding Protein 4-Transthyretin Interaction: Potential Novel Therapeutics for Macular Degeneration, Transthyretin Amyloidosis, and Their Common Age-Related Comorbidities” (J Med Chem, 2021).
Activity calls are given as the source filed them. No cut-off for these calls is given here.

What was measured:
[1] = molecular target: Retinol-binding protein 4 (Homo sapiens, UniProt P02753); test: Displacement of [3H]-all trans retinol from human urine biotinylated RBP4 incubated for 16 hrs measured by Scintillation Proximity Assay
[2] = molecular target: T1, Transthyretin (Homo sapiens, UniProt P02766); test: Binding affinity to human plasma TTR tetramer assessed as displacement of diclofenac-coupled FITC by fluorescence polarization assay; type: cell-free
[3] = molecular target: CYP2C19 (Homo sapiens, UniProt P33261); test: (§1) Inhibition of CYP2C19 (unknown origin) at 10 uM relative to control; type: ADME
Sequence of CYP2C19 (P33261 whole entry): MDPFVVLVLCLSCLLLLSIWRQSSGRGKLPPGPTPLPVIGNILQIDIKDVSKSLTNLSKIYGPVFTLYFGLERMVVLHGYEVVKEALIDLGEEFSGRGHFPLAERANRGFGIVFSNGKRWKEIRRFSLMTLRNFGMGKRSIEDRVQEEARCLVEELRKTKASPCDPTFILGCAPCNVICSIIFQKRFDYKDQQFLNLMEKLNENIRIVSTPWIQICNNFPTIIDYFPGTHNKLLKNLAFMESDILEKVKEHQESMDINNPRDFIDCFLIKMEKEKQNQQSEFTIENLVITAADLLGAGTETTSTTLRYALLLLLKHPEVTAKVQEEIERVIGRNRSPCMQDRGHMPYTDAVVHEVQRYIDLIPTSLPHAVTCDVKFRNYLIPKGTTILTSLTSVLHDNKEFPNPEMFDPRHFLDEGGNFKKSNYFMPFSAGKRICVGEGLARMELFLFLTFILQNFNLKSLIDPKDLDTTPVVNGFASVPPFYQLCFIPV

[4] = molecular target: CYP2C9 (Homo sapiens, UniProt P11712); test: Inhibition of CYP2C9 (unknown origin) at 10 uM relative to control; type: ADME
Sequence of CYP2C9 (P11712 whole entry): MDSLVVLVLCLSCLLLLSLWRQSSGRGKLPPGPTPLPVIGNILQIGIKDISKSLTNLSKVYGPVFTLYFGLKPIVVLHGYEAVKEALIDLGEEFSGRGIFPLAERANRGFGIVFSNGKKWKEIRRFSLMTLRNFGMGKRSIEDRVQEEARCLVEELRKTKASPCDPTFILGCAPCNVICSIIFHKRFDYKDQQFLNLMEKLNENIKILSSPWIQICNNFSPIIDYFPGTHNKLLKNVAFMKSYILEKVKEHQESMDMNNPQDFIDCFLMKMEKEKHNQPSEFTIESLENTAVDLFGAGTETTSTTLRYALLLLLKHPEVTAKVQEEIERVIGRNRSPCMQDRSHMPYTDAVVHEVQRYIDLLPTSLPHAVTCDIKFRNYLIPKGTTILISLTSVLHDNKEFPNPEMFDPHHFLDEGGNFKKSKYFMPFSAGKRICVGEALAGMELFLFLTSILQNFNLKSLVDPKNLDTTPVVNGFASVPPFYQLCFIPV

[5] = Solubility of the compound at pH 7.4 in PBS; type: physicochemical
Outline: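 Kinetic solubility in PBS, pH 7.4. Values above 200 μM are capped at the top assay concentration, 200 μM.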

[6] = molecular target: CYP2D6 (Homo sapiens, UniProt P10635); test: Inhibition of CYP2D6 (unknown origin) at 10 uM relative to control; type: ADME
Sequence of CYP2D6 (P10635 whole entry): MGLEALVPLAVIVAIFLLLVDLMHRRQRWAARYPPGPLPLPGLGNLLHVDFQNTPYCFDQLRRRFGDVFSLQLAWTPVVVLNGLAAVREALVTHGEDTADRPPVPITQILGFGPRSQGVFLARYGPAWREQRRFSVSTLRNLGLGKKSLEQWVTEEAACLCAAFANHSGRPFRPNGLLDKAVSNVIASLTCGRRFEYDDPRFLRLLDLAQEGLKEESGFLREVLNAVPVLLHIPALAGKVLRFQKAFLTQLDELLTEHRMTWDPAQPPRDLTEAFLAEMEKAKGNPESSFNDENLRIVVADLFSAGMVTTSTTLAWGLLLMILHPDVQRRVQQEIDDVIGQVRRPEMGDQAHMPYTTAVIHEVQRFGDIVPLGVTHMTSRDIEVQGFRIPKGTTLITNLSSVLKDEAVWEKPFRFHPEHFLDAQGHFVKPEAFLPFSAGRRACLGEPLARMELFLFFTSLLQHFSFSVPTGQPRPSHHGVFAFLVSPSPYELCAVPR

[7] = Plasma protein binding in rat; type: ADME, cell-free
[8] = molecular target: Cytochrome P450 3A4 (Homo sapiens, UniProt P08684); test: (§2) Inhibition of CYP3A4 (unknown origin) at 10 uM relative to control; type: ADME; settings: 10 µM
Sequence of Cytochrome P450 3A4 (P08684 whole entry): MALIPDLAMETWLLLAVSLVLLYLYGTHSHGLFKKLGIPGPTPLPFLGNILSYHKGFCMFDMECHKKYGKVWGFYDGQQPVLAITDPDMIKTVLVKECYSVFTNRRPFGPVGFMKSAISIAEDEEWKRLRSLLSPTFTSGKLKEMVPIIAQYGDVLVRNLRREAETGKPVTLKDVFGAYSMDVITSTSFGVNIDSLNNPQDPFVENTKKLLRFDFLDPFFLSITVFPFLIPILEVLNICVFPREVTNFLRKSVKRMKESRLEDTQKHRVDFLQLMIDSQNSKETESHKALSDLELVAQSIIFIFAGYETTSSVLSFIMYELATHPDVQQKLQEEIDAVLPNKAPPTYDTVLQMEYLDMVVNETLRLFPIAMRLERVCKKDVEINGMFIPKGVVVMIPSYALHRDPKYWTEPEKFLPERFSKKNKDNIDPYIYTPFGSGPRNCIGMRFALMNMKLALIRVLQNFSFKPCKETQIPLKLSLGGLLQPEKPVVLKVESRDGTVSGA

[9] = Plasma protein binding in human; type: ADME, cell-free
[10] = Microsomal stability in rat liver microsomes assessed as parent compound remaining measured after 30 min; type: ADME, Microsome; settings: 0.5 h
[11] = molecular target: Cytochrome P450 2C19 (Homo sapiens, UniProt P33261); test: as §1; type: ADME; settings: 10 µM
Sequence of Cytochrome P450 2C19 (P33261 whole entry): as the sequence (P33261 whole entry) above

[12] = Cmax in male CD-1 mouse at 5 mg/kg, po; type: ADME, organism-based; parameters: route oral, dose 5 mg/kg; settings: in vivo
Outline: (§3)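 Groups of three drug-naive adult male CD-1 mice; IV dose 2 mg/kg in 3% dimethylacetamide/45% PEG300/12% ethanol/40% sterile water; PO dose 5 mg/kg in 2% Tween 80 in 0.9% saline. Compound measured in blood; AUC_last to last quantifiable time point, AUC_INF extrapolated to infinity; Cmax is maximum observed blood concentration. Mean (SD).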

[13] = AUClast in male CD-1 mouse at 2 mg/kg, iv; type: ADME, organism-based; parameters: route intravenous, time 0 - last, dose 2 mg/kg; settings: in vivo; outline: as §3
[14] = AUC (infinity) in male CD-1 mouse at 5 mg/kg, po; type: ADME, organism-based; parameters: time infinity, route oral, dose 5 mg/kg; settings: in vivo; outline: as §3
[15] = Half life in male CD-1 mouse at 5mg/kg, po; type: ADME, organism-based; settings: in vivo
Outline: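 Adult male CD-1 mice, drug naïve, three per group; single 5 mg/kg oral dose in 2% Tween 80 in 0.9% saline. Blood compound levels followed over time; apparent terminal-phase half-life reported as mean (SD).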

[16] = in vivo; settings: male, CD-1, mouse, iv, 2 mg/kg
[17] = Half life in male CD-1 mouse at 2 mg/kg, iv; type: ADME, organism-based; settings: in vivo
Outline: (§4)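 Adult male CD-1 mice, drug naïve, three per group; single 2 mg/kg IV bolus in 3% dimethylacetamide/45% PEG300/12% ethanol/40% sterile water. Compound measured in blood over time. CL is total body clearance, t1/2 is the terminal elimination phase half-life, Vss is volume of distribution at steady state. Reported as mean (SD).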

[18] = molecular target: CYP3A4 (Homo sapiens, UniProt P08684); test: as §2; type: ADME
Sequence of CYP3A4 (P08684 whole entry): as the sequence (P08684 whole entry) above

[19] = Clearance in male CD-1 mouse at 2 mg/kg, iv; type: ADME, organism-based; settings: in vivo; outline: as §4
[20] = Volume of distribution at steady state in male CD-1 mouse at 2 mg/kg, iv; type: ADME, organism-based; settings: in vivo, read-out: Vdss; outline: as §4
[21] = Microsomal stability in mouse liver microsomes assessed as parent compound remaining measured after 30 min; type: ADME, Microsome; settings: 0.5 h
[22] = molecular target: Voltage-gated inwardly rectifying potassium channel KCNH2 (Homo sapiens, UniProt Q12809); test: Inhibition of human ERG
Sequence of Voltage-gated inwardly rectifying potassium channel KCNH2 (Q12809 whole entry): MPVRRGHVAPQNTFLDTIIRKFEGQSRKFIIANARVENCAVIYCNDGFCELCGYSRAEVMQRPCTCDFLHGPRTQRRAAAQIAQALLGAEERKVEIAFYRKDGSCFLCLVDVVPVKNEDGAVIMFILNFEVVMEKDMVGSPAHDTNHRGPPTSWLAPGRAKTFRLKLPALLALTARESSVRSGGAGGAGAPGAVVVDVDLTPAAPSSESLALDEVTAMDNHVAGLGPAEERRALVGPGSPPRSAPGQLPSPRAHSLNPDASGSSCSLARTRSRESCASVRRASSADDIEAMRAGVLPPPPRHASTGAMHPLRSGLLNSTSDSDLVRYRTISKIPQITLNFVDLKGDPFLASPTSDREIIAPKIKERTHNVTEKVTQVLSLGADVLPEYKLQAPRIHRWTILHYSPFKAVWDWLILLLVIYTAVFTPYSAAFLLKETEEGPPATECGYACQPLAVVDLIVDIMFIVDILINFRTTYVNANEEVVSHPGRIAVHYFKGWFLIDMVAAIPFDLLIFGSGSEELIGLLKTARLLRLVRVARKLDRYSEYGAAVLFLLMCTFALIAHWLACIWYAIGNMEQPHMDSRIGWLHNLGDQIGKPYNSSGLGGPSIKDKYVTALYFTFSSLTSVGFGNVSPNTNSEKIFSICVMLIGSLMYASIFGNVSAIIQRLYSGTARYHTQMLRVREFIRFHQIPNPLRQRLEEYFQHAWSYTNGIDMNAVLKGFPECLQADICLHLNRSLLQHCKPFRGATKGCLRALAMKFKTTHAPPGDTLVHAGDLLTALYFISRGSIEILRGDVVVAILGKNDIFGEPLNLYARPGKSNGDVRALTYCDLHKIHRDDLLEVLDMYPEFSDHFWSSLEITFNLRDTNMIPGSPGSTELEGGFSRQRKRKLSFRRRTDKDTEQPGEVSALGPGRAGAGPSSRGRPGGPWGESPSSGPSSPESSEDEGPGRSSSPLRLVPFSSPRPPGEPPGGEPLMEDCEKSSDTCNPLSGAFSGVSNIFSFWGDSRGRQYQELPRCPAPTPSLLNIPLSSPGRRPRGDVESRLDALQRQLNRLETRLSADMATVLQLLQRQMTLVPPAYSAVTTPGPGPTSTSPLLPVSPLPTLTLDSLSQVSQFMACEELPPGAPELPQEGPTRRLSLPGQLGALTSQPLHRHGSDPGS

[23] = molecular target: T2, Peroxisome proliferator-activated receptor gamma (Homo sapiens, UniProt P37231); test: Activity at PPARgamma (unknown origin)
T2 sequence (P37231 whole entry): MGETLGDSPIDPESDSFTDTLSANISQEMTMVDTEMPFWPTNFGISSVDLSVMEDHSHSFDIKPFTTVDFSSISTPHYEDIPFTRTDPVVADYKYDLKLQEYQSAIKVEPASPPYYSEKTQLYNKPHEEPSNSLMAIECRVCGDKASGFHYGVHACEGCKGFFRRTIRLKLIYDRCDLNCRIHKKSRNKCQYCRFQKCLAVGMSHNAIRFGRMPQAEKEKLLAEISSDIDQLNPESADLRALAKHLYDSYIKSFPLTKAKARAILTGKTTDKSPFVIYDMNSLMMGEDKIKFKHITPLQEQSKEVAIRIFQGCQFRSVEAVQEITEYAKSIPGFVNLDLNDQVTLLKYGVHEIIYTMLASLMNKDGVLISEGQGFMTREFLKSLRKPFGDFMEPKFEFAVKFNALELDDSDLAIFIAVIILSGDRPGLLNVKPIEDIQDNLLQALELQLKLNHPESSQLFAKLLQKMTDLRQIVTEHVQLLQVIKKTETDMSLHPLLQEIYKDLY

[24] = AUClast in male CD-1 mouse at 5 mg/kg, po; type: ADME, organism-based; parameters: time 0 - last, route oral, dose 5 mg/kg; settings: in vivo; outline: as §3
[25] = system: Mus musculus; test: Reduction in serum RBP4 level in mouse measured at 25 mg/kg, po administered as single dose measured after 2 hrs; type: functional
[26] = AUC in male CD-1 mouse at 2 mg/kg, iv; type: ADME, organism-based; parameters: dose 2 mg/kg; settings: in vivo; outline: as §3
[27] = Disruption of retional-induced bacterially expressed MBP-tagged RBP4-TTR (unknown origin) protein-protein interaction measured by d2 dye based HTFR assay; parameters: species or system Homo sapiens
[28] = Microsomal stability in human liver microsomes assessed as intrinsic clearance; type: ADME, Microsome
[29] = Microsomal stability in human liver microsomes assessed as parent compound remaining measured after 30 min; type: ADME, Microsome; settings: 0.5 h
[30] = system: Mus musculus; test: Reduction in serum RBP4 level in mouse measured at 25 mg/kg, po after 6 hrs; type: functional
Outline: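 Balb/c mice given a single oral dose, 25 mg/kg, in 0.9% NaCl/2% Tween 80, with a vehicle group. […] Three to eight mice per group; mean ± SD.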

[31] = system: Mus musculus; test: Reduction in serum RBP4 level in mouse measured at 25 mg/kg, po after 1 hr
[32] = system: Mus musculus; test: Reduction in serum RBP4 level in mouse measured at 25 mg/kg, po after 2 hrs
[33] = molecular target: T1, Transthyretin; test: Stabilization of human plasma TTR assessed as increase in dimer band intensity at 50 uM measured after 72 hrs by Western blotting analysis; type: cell-free
[34] = system: Mus musculus; test: Effect of TTR level in po dosed mouse serum; type: functional, organism-based
[35] = molecular target: T1, Transthyretin; test: Stabilization of human plasma TTR assessed as supression of low pH mediated TTR aggregate formation at 50 uM using pH 4 buffer; type: cell-free
[36] = molecular target: T1, Transthyretin; test: Stabilization of human plasma TTR assessed as supression of low pH mediated TTR aggregate formation at 50 uM using pH 4.0 buffer
[37] = molecular target: T1, Transthyretin; test: Stabilization of human plasma TTR assessed as inhibition of formation of high molecular weight forms of TTR with acetate buffer at pH 4 by measured at 50 uM after 72 hrs by acid-induced aggregation assay; type: cell-free

## Cc1n[nH]c(C)c1CCCOc1cc(C(=O)O)ccc1F [ACORAMIDIS]
[1]
  IC50: > 30 µM

## O=C(O)c1ccc(F)c(N2CCN(c3nn[nH]n3)CC2)c1
[1]
  IC50: > 3 µM
[2]
  IC50: > 30 µM

## Cc1n[nH]c(C)c1N1CCC2(CCN(c3cc(C(=O)O)ccc3F)C2)C1 (racemic)
[1]
  IC50: > 3 µM
[2]
  IC50: 1.08 µM

## Cc1n[nH]c(C)c1N1CCN(c2cccc(C(=O)O)c2F)CC1
[1]
  IC50: > 3 µM

## Cc1cc(F)c(N2CCN(c3c(C)n[nH]c3C)CC2)cc1C(=O)O
[3]
  inhibition at 10 µM: -3%
[4]
  inhibition at 10 µM: 1.1%
[1]
  IC50: > 3 µM
[5]
  solubility kinetic: ≥ 200 µM
[6]
  inhibition at 10 µM: 9.2%
[7]
  PPB: 93%
[8]
  inhibition (INH): 31.7%
[9]
  PPB: 87%
[10]
  Stability: 105%

## Cc1n[nH]c(C)c1N1CCN(c2cc(C(=O)O)ccc2Cl)CC1
[11]
  inhibition (INH): 1.85%
[4]
  inhibition at 10 µM: 25.2%
[1]
  IC50: > 3 µM
[5]
  solubility kinetic: ≥ 200 µM
[6]
  inhibition at 10 µM: 10%
[7]
  PPB: 89%
[8]
  inhibition (INH): 19.5%

## Cc1n[nH]c(C)c1N1CCN(c2cc(C(=O)O)ccc2F)CC1 [listing 1 of 3 here]
[12]
  Cmax: 1560 ng/mL
[13]
  AUC(0-t): 6210 ng·h/mL
[14]
  AUC(0-inf): 16100 ng·h/mL
[15]
  half-life: 5.38 h
[4]
  inhibition at 10 µM: 10.4%
[1]
  IC50: > 3 µM
[16]
  C0: 1620 ng/mL
[17]
  half-life: 5.08 h
[6]
  inhibition at 10 µM: 8.1%
[18]
  inhibition at 10 µM: -2.2%
[9]
  PPB: 83%
[19]
  clearance: 5.9 mL/min/kg
[20]
  Vd: 2.18 L/kg
[21]
  Stability: 102%
[22]
  IC50: > 30 µM
[23]
  EC50: > 30 µM
[24]
  AUC(0-t): 16000 ng·h/mL
[25]
  inhibition in vivo at 25 mg/kg: 66%
[26]
  AUC: 6240 ng·h/mL

## Cc1n[nH]c(C)c1N1CCN(c2cc(C(=O)O)ccc2I)CC1
[27]
  IC50: 2.65 µM
[2]
  IC50: 0.19 µM

## Cc1n[nH]c(C)c1N1CC2(CN(c3cc(C(=O)O)ccc3F)C2)C1
[1]
  IC50: > 3 µM
[2]
  IC50: > 30 µM

## Cc1n[nH]c(C)c1N1CCN(c2ccc(F)c(C(=O)O)c2)CC1
[1]
  IC50: > 3 µM

## Cc1ccc(C(=O)O)cc1N1CCN(c2c(C)n[nH]c2C)CC1
[3]
  inhibition at 10 µM: 0.06%
[4]
  inhibition at 10 µM: 56.2%
[1]
  IC50: > 3 µM
[5]
  solubility kinetic: ≥ 200 µM
[6]
  inhibition at 10 µM: 7.34%
[18]
  inhibition at 10 µM: -5.2%

## Cc1n[nH]c(C)c1N1CCN(c2cc(C(N)=O)ccc2F)CC1
[1]
  IC50: > 3 µM

## Cc1n[nH]c(C)c1N1CCN(c2cc(C(=O)O)ccc2C(F)(F)F)CC1
[11]
  inhibition (INH): 2.3%
[4]
  inhibition at 10 µM: 17.1%
[1]
  IC50: > 3 µM
[5]
  solubility kinetic: ≥ 200 µM
[6]
  inhibition at 10 µM: 5.9%
[8]
  inhibition (INH): 14.8%
[9]
  PPB: 86%

## Cc1n[nH]c(C)c1N1CCN(c2cc(F)cc(C(=O)O)c2)CC1
[1]
  IC50: > 3 µM

## Cc1noc(C)c1N1CCN(c2cc(C(=O)O)ccc2F)CC1
[1]
  IC50: > 3 µM

## Cc1n[nH]c(C)c1N1CCN(c2cc(-c3nn[nH]n3)ccc2F)CC1
[3]
  inhibition at 10 µM: -4.8%
[4]
  inhibition at 10 µM: 26.3%
[28]
  CLH: 18.4 µL/min/mg
[1]
  IC50: > 3 µM
[5]
  solubility kinetic: ≥ 200 µM
[6]
  inhibition at 10 µM: 0.8%
[7]
  PPB: 94%
[8]
  inhibition (INH): 18.9%
[29]
  Stability: 71.4%

## Cc1n[nH]c(C)c1N1CCN(c2cccc(C(=O)O)c2)CC1
[1]
  IC50: > 30 µM

## Cc1n[nH]c(C)c1N1CCN(c2cc(C(=O)O)ccc2F)CC1 [listing 2 of 3 here]
[30]
  inhibition in vivo at 25 mg/kg: 81%

## Cc1n[nH]c(C)c1N1CCN(c2cc(C(=O)O)ccc2F)CC1 [listing 3 of 3 here]
[31]
  inhibition: Active
[32]
  inhibition: Active
[33]
  Activity: Active
[34]
  Activity: inactive
[35]
  Activity: Active
[36]
  Activity: Active
[37]
  Activity: Active

## O=C(O)c1ccc(F)c(N2CCN(c3ccccc3C(F)(F)F)CC2)c1
[1]
  IC50: > 3 µM
[2]
  IC50: 1.7 µM

## Cc1n[nH]c(C)c1N1C[C@H]2CN(c3cc(C(=O)O)ccc3F)C[C@H]2C1
[1]
  IC50: > 3 µM
[2]
  IC50: 2.82 µM

## O=C(O)c1ccc2nc(-c3cc(Cl)cc(Cl)c3)oc2c1
[1]
  IC50: > 30 µM
[33]
  Activity: Active
[37]
  Activity: Active
